Reference: ChEMBL document CHEMBL1125937, “Nucleosides and nucleotides. 100. 2'-C-cyano-2'-deoxy-1-beta-D-arabinofuranosyl-cytosine (CNDAC): design of a potential mechanism-based DNA-strand-breaking antineoplastic nucleoside” (J Med Chem, 1991)
Values after ≈ are worked out from the molar mass of the structure shown.

Experiments:
Assay type in all cases: functional, cell-based
QG-56 = assay: Inhibitory effect tested in vitro for the growth of Lung squamous-cell carcinoma QG-56 cell line; settings: Homo sapiens
Method in brief: (§1)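 MTT assay: tumor cells seeded at 1 × 10^4 per well, incubated 72 h with or without compound, then MTT added and OD 570 nm read. % inhibition = [1 − OD sample/OD control] × 100. IC50 is the concentration giving 50% inhibition of cell growth.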

NUGC-4 = assay: Inhibitory effect tested in vitro for the growth of Stomach adenocarcinoma NUGC-4 cell line; settings: Homo sapiens; method in brief: as §1
HOS-TE85 = assay: Inhibitory effect tested in vitro for the growth of Osteosarcoma MNNG-HOS cell line; settings: Homo sapiens; method in brief: as §1
PC-8 = assay: Inhibitory effect tested in vitro for the growth of Lung adenocarcinoma PC-8 cell line; settings: Homo sapiens; method in brief: as §1
PC-9 = assay: Inhibitory effect tested in vitro for the growth of Lung adenocarcinoma PC-9 cell line; settings: Homo sapiens; method in brief: as §1
SW480 = assay: Inhibitory effect tested in vitro for the growth of colon adenocarcinoma SW-480 cell line; settings: Homo sapiens; method in brief: as §1
OST = assay: Inhibitory effect tested in vitro for the growth of Osteosarcoma OST cell line; settings: Homo sapiens; method in brief: as §1
MKN-28 = assay: Inhibitory effect tested in vitro for the growth of Stomach adenocarcinoma MKN- 28 cell line; settings: Homo sapiens; method in brief: as §1
PC-13 = assay: Inhibitory effect tested in vitro for the growth of Lung adenocarcinoma PC-13 cell line; settings: Homo sapiens, in the assay text read “Lung large-cell carcinoma” for “Lung adenocarcinoma”; method in brief: as §1
KHOS-321H = assay: Inhibitory effect tested in vitro for the growth of Osteosarcoma KHOS-321H cell line; settings: Homo sapiens; method in brief: as §1
SK-ES1 = assay: Inhibitory effect tested in vitro for the growth of Osteosarcoma SK-ES-1 cell line; settings: Homo sapiens; method in brief: as §1
PC-3 = assay: Inhibitory effect tested in vitro for the growth of Lung adenocarcinoma PC-3 cell line; settings: Homo sapiens; method in brief: as §1
ST-KM-1 = assay: Inhibitory effect tested in vitro for the growth of Stomach adenocarcinoma ST-KM cell line; settings: Homo sapiens; method in brief: as §1
MKN-1 = assay: Inhibitory effect tested in vitro for the growth of Stomach adenocarcinoma MKN-1 cell line; settings: Homo sapiens; method in brief: as §1
MKN-7 = assay: Inhibitory effect tested in vitro for the growth of Stomach adenocarcinoma MKN-7 cell line; settings: Homo sapiens; method in brief: as §1

Row | SMILES | IC50 (QG-56) [µg/mL] | IC50 (NUGC-4) [µg/mL] | IC50 (HOS-TE85) [µg/mL] | IC50 (PC-8) [µg/mL] | IC50 (PC-9) [µg/mL] | IC50 (SW480) [µg/mL] | IC50 (OST) [µg/mL] | IC50 (MKN-28) [µg/mL] | IC50 (PC-13) [µg/mL] | IC50 (KHOS-321H) [µg/mL] | IC50 (SK-ES1) [µg/mL] | IC50 (PC-3) [µg/mL] | IC50 (ST-KM-1) [µg/mL] | IC50 (MKN-1) [µg/mL] | IC50 (MKN-7) [µg/mL]
1 | Nc1ccn([C@@H]2O[C@H](CO)[C@@H](O)[C@H]2O)c(=O)n1 [CYTIDINE] | > 100 | > 100 | 2.6 (≈ 10.7 µM) | 0.28 (≈ 1.15 µM) | 1.6 (≈ 6.58 µM) | > 100 | > 100 | 4.5 (≈ 18.5 µM) | > 100 | 0.27 (≈ 1.11 µM) | 0.09 (≈ 0.37 µM) | > 100 | > 100 | – | –
2 | N#C[C@H]1[C@H](O)[C@@H](CO)O[C@H]1n1ccc(N)nc1=O [TAS-109] | 40 (≈ 159 µM) | 5.2 (≈ 20.6 µM) | 6.8 (≈ 27 µM) | 4.6 (≈ 18.2 µM) | 4.4 (≈ 17.4 µM) | 0.27 (≈ 1.07 µM) | 6.4 (≈ 25.4 µM) | 1.7 (≈ 6.74 µM) | > 100 | 4.5 (≈ 17.8 µM) | 2.2 (≈ 8.72 µM) | 5.6 (≈ 22.2 µM) | 2.8 (≈ 11.1 µM) | 2.1 (≈ 8.33 µM) | 1.4 (≈ 5.55 µM)
